The target in data set [1] is T1, Cytochrome P450 11B2, mitochondrial (Homo sapiens, UniProt P19099).
T1 sequence (P19099 whole entry): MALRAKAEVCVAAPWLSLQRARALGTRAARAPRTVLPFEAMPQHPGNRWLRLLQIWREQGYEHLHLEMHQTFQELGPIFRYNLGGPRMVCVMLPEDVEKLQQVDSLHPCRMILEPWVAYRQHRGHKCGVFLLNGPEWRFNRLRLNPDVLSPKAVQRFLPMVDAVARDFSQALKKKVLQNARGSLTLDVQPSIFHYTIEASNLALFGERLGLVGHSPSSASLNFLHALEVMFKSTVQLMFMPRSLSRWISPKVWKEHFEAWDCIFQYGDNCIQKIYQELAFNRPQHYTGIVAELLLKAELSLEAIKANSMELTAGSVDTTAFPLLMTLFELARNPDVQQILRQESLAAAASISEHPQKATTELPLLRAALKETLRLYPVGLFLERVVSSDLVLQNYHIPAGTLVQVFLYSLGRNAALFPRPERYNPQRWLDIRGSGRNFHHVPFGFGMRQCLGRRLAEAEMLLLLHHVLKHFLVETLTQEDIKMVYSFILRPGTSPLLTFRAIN
Briefly: Inhibition of human CYP11B2 expressed in V79 cells assessed as aldosterone level after 3 hrs by HTRF assay in presence of 125 nM 11-deoxycorticosterone. Format: cell-based. (In TR-FRET formats the signal depends on donor and acceptor labels being close together.)

For data set [2], the target named is T2, Cytochrome P450 11B1, mitochondrial (Homo sapiens, UniProt P15538).
T2 sequence (P15538 whole entry): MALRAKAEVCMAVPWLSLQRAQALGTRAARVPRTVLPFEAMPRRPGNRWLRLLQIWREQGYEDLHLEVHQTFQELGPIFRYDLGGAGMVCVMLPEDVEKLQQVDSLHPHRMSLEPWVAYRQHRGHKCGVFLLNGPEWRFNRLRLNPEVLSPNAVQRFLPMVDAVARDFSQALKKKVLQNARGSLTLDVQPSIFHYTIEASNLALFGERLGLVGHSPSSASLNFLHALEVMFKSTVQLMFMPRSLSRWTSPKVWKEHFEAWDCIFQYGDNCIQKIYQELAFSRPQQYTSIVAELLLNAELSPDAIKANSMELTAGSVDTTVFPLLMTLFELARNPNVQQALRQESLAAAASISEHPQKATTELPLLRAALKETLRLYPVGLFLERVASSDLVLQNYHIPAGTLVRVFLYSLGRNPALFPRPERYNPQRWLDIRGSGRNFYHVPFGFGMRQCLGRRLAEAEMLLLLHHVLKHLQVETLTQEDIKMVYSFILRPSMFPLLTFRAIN
Briefly: Inhibition of human CYP11B1 expressed in V79 cells assessed as cortisol level after 3 hrs by HTRF assay in presence of 250 nM 11-deoxycortisol. Format: cell-based.

The species entered for data set [3] is Homo sapiens. The experiment in a line: Selectivity index, ratio IC50 for human CYP11B1 to IC50 for human CYP11B2. The procedure, abridged:
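Ratio of human CYP11B1 IC50 to human CYP11B2 IC50; each IC50 calculated from n ≥ 2 determinations.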

Data set [4] in a line: Lipophilicity, log D of the compound by HPLC. Format: physicochemical. The procedure, abridged: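 Lipophilicity determined experimentally by HPLC.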
A short description of data set [5]: Intrinsic clearance in Sprague-Dawley rat liver microsomes by LC/MS method. Format: ADME. Particulars: read-out: CLH. A general note: Microsomes from liver hold many membrane-bound enzymes, among them those of drug oxidation.
The nature of data set [6]: Oral bioavailability in Sprague-Dawley rat at 2 mg/kg administered through gavage. Type of data set: ADME, organism-based. Particulars: in vivo.
For data set [7], the system named is Rattus norvegicus. Briefly: Dose normalized AUC in Sprague-Dawley rat at 2 mg/kg, po administered through gavage. Format: ADME, organism-based. Particulars: in vivo.
Data set [8] in a line: Plasma clearance in Sprague-Dawley rat at 2 mg/kg, po administered through gavage by LC/MS/MS method. Type of data set: ADME, organism-based.
Data set [9] is described as follows: Half life in Sprague-Dawley rat at 2 mg/kg, po administered through gavage by LC/MS/MS method. Type of data set: ADME, organism-based. Particulars: in vivo.
The nature of data set [10]: Plasma protein binding in Sprague-Dawley rat. Type of data set: ADME, cell-free.

Where only a bound is given, the exact number is not on record here.

In general, IC50 refers to the concentration needed to halve the response being measured. A word on the logD: it is lipophilicity at a set pH, counting ionised and neutral species. Lower therefore signals lower lipophilicity. By bioavailability is commonly meant the share of a dose that reaches the circulation, judged against a reference dose that is usually intravenous. Read a low bioavailability as poor availability. By CL/F is commonly meant the apparent clearance, not corrected for the fraction that reaches the circulation. In general, half-life refers to the time in which the quantity being followed falls by half. Lower therefore signals fast loss. What is called fraction unbound is the share of the substance not bound to proteins or other matrix.

Turning to `CC(C)(O)c1cncc(-c2ccc3c(c2)CCc2nnc(C(F)(F)F)n2-3)c1`, the IC50 in data set [1] worked out at 526 nM; in [2] it was 1470 nM. Also, the Ratio IC50 in data set [3] came out at 3. The molecule further registered a log distribution coefficient (logD) in data set [4] of 1.5. Moreover, in data set [5], the CLint scaled is less than 20 mL/min/kg. This molecule had a bioavailability in data set [6] of 83%. Further, the AUC/dose in data set [7] is 3.87 µM·kg·h/mg. The CL/F in data set [8] was 10 mL/min/kg. This molecule also had a half-life in data set [9] of 2.9 h. In addition, the fraction unbound in data set [10] was determined as 0.997.

These data come from ChEMBL document CHEMBL3621164, “Discovery of Triazole CYP11B2 Inhibitors with in Vivo Activity in Rhesus Monkeys” (ACS Med Chem Lett, 2015).
